For one data set, the system named is T20. Nature of the data set: Inhibition of gamma secretase in T20 cells assessed as amyloid precursor protein cleavage at 10 uM after 24 hrs by luciferase reporter gene assay. Further details: scale not given: the % may be the effect or the level left. The class given is cell-based. A digest of the protocol: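 T20 cells (stable C99-luciferase reporter line, kept in hygromycin/blasticidin/zeocin medium) plated 2 × 10⁴/well and held 24 h at 37 °C. Compounds added at 10 µM final with tetracycline 1 µg/ml for 24 h at 37 °C. Luminescence read with Steady-Glo reagent as fold luciferase activation versus DMSO; triplicates.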
On the technique in general: In a reporter assay the amount or activity of a reporter protein is the signal.

Data set [1] can be described thus: Inhibition of monoamino oxidase B from F344/N rat brain cortex.
Data set [2] is described as follows: Lipophilicity, log P of the compound. The class given is physicochemical. To be noted: octanol/water.
For data set [3], the target named is Mitogen-activated protein kinase; ERK1/ERK2 (Homo sapiens) (UniProt P27361+P28482). Kind of data set: Activation of ERK1/2 in T20 cells at 10 uM relative to nontreated cells. Type of data set: cell-based. Summed up: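 T20 cells plated at 5 × 10⁵/well, grown 18 h at 37 °C, then 18 h with tetracycline 1 µg/ml. Medium switched to DMEM with 0.5% FBS and compounds added at 10 µM. Lysis in Tris-HCl pH 8.0 buffer with Triton X-100 and inhibitors; 50 lg protein run on 12% SDS-PAGE and immunoblotted for phospho-ERK1/2 and total ERK1/2. Read-out p-ERK/ERK % of untreated; three experiments.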

The nature of data set [4]: Increase in sAPP alpha secretion in gamma-30 cells. The class given is functional, cell-based. A digest of the protocol:
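Conditioned media from c-30 cells (full-length APP with human PS1, Aph-1a2, Pen-2), normalised to lysate protein content. Immunoprecipitated with rabbit polyclonal anti-Ab1–17, separated by SDS–PAGE and Western blotted with mouse monoclonal 6E10 to detect sAPPa.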

For orientation: IC50 means the concentration that gives 50% inhibition. Usually logP stands for the decadic logarithm of the partition coefficient of the neutral form, usually between octanol and water.

Active and inactive are the calls of the source. The rule behind the calls is not given here.

Mitogen-activated protein kinase; ERK1/ERK2 (Homo sapiens), sequence (P27361 whole entry, looked up): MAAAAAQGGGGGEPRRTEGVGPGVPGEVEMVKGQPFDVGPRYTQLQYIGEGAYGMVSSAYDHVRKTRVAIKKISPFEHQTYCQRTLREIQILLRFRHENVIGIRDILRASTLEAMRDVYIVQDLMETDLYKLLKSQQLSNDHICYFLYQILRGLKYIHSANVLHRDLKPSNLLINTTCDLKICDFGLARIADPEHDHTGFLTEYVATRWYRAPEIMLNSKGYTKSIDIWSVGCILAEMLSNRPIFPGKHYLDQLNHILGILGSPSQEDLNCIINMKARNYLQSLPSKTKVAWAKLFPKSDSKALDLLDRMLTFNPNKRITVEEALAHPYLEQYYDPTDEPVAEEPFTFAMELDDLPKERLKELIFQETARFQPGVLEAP
Mitogen-activated protein kinase; ERK1/ERK2 (Homo sapiens), sequence (P28482 whole entry, looked up): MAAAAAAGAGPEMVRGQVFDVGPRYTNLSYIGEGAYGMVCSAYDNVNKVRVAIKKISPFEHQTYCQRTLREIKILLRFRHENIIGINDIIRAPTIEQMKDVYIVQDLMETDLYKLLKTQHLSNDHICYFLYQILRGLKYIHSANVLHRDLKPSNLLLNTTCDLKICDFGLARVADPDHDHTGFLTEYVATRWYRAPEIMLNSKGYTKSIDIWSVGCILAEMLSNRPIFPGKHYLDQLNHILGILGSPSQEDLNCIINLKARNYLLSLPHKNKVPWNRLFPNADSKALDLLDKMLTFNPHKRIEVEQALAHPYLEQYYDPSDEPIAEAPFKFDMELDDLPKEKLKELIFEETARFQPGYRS

Turning to `O=C(Oc1ccc2c(c1)CN(CC1CC1)CC2)N1CCOCC1`, the Activity in the data set with T20 was 35%; in data set [3] it was 138%. This molecule also showed a half-maximal inhibitory concentration (IC50) in data set [1] of 18.5 µM. The same molecule returned a lipophilicity (logP) in data set [2] of 2.29. Also, the outcome in data set [4] was Active.

In turn, `C#CCN1CCc2ccc(OC(=O)N3CCOCC3)cc2C1` came in with an IC50 in data set [1] of 18.7 µM. Also, the logP in data set [2] was determined as 1.57.

`C#CCN1CCc2ccc(OC(=O)N(C)CC)cc2C1`: the IC50 in data set [1] came to 21.5 µM. In data set [2], the log partition coefficient (logP) amounted to 2.25.

Regarding `C#CCN1CCc2ccc(OC(=O)N3CCCC3)cc2C1`, the IC50 in data set [1] is 13.9 µM. In data set [2], this molecule gave a logP of 2.23.

`O=C(Oc1ccc2c(c1)CN(CC1CC1)CC2)N1CCCCC1`: the Activity in the data set on T20 turned out to be 35%; in data set [3], 155%. Moreover, the IC50 in data set [1] came out at 11.6 µM. The molecule further registered a log partition coefficient (logP) in data set [2] of 3.09. Further, in data set [4], the result was Active.

For `CCN(C)C(=O)Oc1ccc2c(c1)CN(CC1CC1)CC2`, the figures for the Activity (in the data set on T20; in data set [3]) were 35% and 131%, respectively. The molecule also showed an IC50 in data set [1] of 12.8 µM. Further, the lipophilicity (logP) in data set [2] turned out to be 2.69. In addition, the result in data set [4] was Active.

Molecule `O=C(Oc1ccc2c(c1)CN(CC1CC1)CC2)N1CCCC1` gave a half-maximal inhibitory concentration (IC50) in data set [1] of 14.9 µM. In data set [2], this molecule displayed a logP of 2.67.

Turning to `C#CCN[C@@H]1CCc2ccccc21` [RASAGILINE], in data set [1], the concentration for half-maximal inhibition (IC50) worked out at 2.1 µM. In addition, in data set [2], the lipophilicity (logP) amounted to 2.29. The Activity in data set [3] amounted to 131%.

In the case of `C#CCN1CCc2ccc(OC(=O)N3CCCCC3)cc2C1`, in data set [1], inhibition was half-maximal at 15.7 µM (IC50). Further, the logP in data set [2] was found to be 2.63.
